The test system of assay [1] is L. mexicana amastigotes within macrophage host (RAW 267.4). As to the kind of experiment: Infected cell assay: screening against infected macrophages. To be noted: 24 h. It is filed as cell-based, Leishmania mexicana.
In assay [2] the test system is RAW 267.4 macrophages. The experiment in a line: Cytotoxicity screening against RAW267.4 macrophages. It is filed as cell-based, Mus musculus. The procedure, abridged: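 Only compounds retained after the axenic amastigote dose-response screen were tested. Host RAW 267.4 macrophages were used. […] Selectivity index is macrophage ED50 divided by axenic amastigote ED50.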

In assay [3] the test system is L. mexicana axenic amastigotes. As to the kind of experiment: Primary screen against axenic amastigotes, single concentration. As to conditions: 50 μM, in duplicate, inhibition of amastigote proliferation. It counts as cell-based, Leishmania mexicana. The procedure, abridged:
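Run in a 96-well format against mammalian-stage L. mexicana axenic amastigotes. Each test compound was tested at a single 50 μM in duplicate, with inhibition of amastigote proliferation as the read-out. Amphotericin B served as positive control, and plate robustness was judged by Z′ factor.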

Assay [4] has as its system axenic L. mexicana amastigotes. The experiment in a line: Secondary dose response screen against axenic amastigotes. It is filed as cell-based, Leishmania mexicana. To be noted: 50 µM to 0.21 µM, 24 h + 24 h alamarBlue, 33 °C. Background: The colour change of resazurin is a common sign of viable cells or microbes.

Each structure is given as a SMILES string. Entries after “also recorded” stand apart in the source; their conditions may differ.

Turning to `CC1(C)CC[C@]2(C(=O)O)CC[C@]3(C)C(=CC[C@@H]4[C@@]5(C)CC[C@H](OC(=O)CCC(=O)O)[C@@](C)(COC(=O)CCC(=O)O)[C@@H]5CC[C@]43C)[C@@H]2C1` [IVL-1, hederagenin disuccinate], the “InMAC ED50 - effective dose to kill 50% of amastigotes within macrophage host (RAW 267.4)” value in assay [1] was “not active”. Further, the “SI - selectivity index, RAW ED50/AMA ED50” value in assay [2] (RAW 267.4 macrophages versus axenic L. mexicana amastigotes) is on record as greater than 43.5. In addition, in assay [2] (toxicity study, 100 µM to 0.41 µM, 24 h), the “RAW ED50 - effective dose to kill 50% of host macrophage (RAW 267.4)” value was greater than 100 µM. In the case of `CC1(C)CC[C@]2(C(=O)O)CC[C@]3(C)C(=CC[C@@H]4[C@@]5(C)CC[C@H](O)[C@@](C)(CO)[C@@H]5CC[C@]43C)[C@@H]2C1` [IVL-7, hederagenin], the “% inhibition Primary screen” value in assay [3] is reported as less than 95%. Still for that read-out and setting: under `CC1(C)CC[C@]2(C(=O)O)CC[C@]3(C)C(=CC[C@@H]4[C@@]5(C)CC[C@H](O)C(C)(C)[C@@H]5CC[C@]43C)[C@@H]2C1` [IVL-8, Oleanolic acid] stands “fell below the threshold; also recorded: deselected”. The same measure, in the same setting: under `CC1(C)CC[C@]2(C(=O)O)CC[C@]3(C)C(=CCC4[C@@]5(C)CC[C@H](O[C@@H]6O[C@H](CO)[C@@H](O)[C@H](O)[C@H]6O[C@@H]6O[C@H](CO)[C@@H](O)[C@H](O)[C@H]6O)[C@@](C)(CO)C5CC[C@]43C)[C@@H]2C1` (some centres unmarked) [IVL-14, hederoside F] stands “fell below the threshold; also recorded: did not reach this cut-off”; under `C[C@@H]1O[C@@H](O[C@H]2[C@H](O)[C@@H](O)[C@H](OC[C@H]3O[C@@H](OC(=O)[C@]45CCC(C)(C)C[C@H]4C4=CC[C@@H]6[C@@]7(C)CC[C@H](O[C@@H]8OC[C@H](O)[C@H](O)[C@H]8O)[C@@](C)(CO)[C@@H]7CC[C@@]6(C)[C@]4(C)CC5)[C@H](O)[C@@H](O)[C@@H]3O)O[C@@H]2CO)[C@H](O)[C@H](O)[C@H]1O` [IVL-15, hederacoside D], “inactive”. As to `CC1(C)CC[C@]2(CO)CC[C@]3(C)C(=CC[C@@H]4[C@@]5(C)CC[C@@H]6O[C@H]([C@H](O)[C@@H](O)[C@@H](O)CO)OC[C@@]6(C)[C@@H]5CC[C@]43C)[C@@H]2C1` [IVL-80, Anemoclemoside A2], the “AMA ED50 - effective dose to kill 50% of axenic L. mexicana amastigotes” value in assay [4] was greater than 50 µM.

(Values after paper PMC7651632 (RSC Medicinal Chemistry, 2020).)
